From PubChem BioAssay AID488748 (Sanford-Burnham Center for Chemical Genomics, 2010)
Activity calls are given as the source filed them.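 The calls were made as follows: active = compounds whose mean dose-response EC50 for APJ receptor activation is under 20 micromolar; inactive = the rest.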

Target: Apelin receptor (Homo sapiens) (UniProt P35414)
Test: APJ agonists inducing beta-arrestin recruitment, dose response, cell-based, luminescence, uHTS hits (AID 488748)
Settings: CHO-K1 APJ PathHunter beta-arrestin
In short: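 system = CHO-K1 cells stably expressing ProLink-tagged APJ and enzyme-acceptor-fused beta-arrestin | schedule = overnight cell seeding, 90 min compound exposure at 25 °C, 60 min detection | benchmarks = Apelin-13 agonist as positive control | detection = luminescence from beta-galactosidase fragment complementation after detection reagent | doses = compound dose series over a concentration range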

Sequence of Apelin receptor (Homo sapiens) (P35414 whole entry, looked up): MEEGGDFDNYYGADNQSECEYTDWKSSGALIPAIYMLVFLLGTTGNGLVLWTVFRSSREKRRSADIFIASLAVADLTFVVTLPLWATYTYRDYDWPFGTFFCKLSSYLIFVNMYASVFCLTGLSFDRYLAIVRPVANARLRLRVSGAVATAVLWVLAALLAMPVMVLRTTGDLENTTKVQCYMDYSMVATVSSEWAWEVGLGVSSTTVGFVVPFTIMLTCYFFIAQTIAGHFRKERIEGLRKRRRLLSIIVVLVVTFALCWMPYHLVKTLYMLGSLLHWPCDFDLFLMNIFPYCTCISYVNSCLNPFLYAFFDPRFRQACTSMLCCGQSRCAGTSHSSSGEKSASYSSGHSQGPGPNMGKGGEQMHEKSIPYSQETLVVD

EC50 | Compound
7.6 µM | CC1=CC(=O)C(C(C)C)=C/C1=N/OS(=O)(=O)c1ccccc1
> 100 µM (inactive) | CCCCCCc1cc2cc(-c3nnc(-c4cc(OC)c(OC)c(OC)c4)o3)c(=O)oc2cc1O
> 100 µM (inactive) | COc1ccc(/C=N/Nc2cc(C)nc3ccc(OC)cc23)c(OC)c1
> 100 µM (inactive) | CCOC(=O)C1=C(Cn2cnc3ccccc32)NC(=O)NC1c1cc(C)ccc1C (stereo not given)
> 100 µM (inactive) | COC(=O)C1=C(Cn2cnc3ccccc32)NC(=O)NC1c1cc(C)ccc1C (stereo not given)
